Bioassay records from PubChem BioAssay.
RGS4 inh – inhibitors of human RGS4. AID 463165. 310,000 tested, 0.45% active. B-score at 10 µM. P49798. HEK293 M3R/RGS4 inducible, Fluo-4 calcium flux; stronger effect = higher value; triggered by carbachol at its EC20;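 active = B-score, a plate-corrected calcium signal, over three deviations above library mean, with baseline fluorescence within five deviations of library mean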;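 also: RGS4 expression induced by doxycycline in cells with stable M3 receptor; B-score is computed from the integrated fluorescence ratio over baseline after carbachol; higher B-score means a larger calcium signal and so more RGS4 inhibition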
Target sequence (P49798 whole entry, looked up): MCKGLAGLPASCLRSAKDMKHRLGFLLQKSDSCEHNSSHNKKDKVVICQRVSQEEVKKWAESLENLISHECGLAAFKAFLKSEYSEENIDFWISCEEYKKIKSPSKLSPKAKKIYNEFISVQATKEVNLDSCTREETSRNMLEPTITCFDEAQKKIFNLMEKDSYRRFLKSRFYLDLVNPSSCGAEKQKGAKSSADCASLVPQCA
MrgX1 PAM – allosterically activates human MrgX1 receptor signaling | MrgX1-HEK293, Fluo-4 calcium flux, FDSS; stronger effect = higher value | B-score at 10 µM | 310,000 tested, 0.63% active;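 active = plate-corrected calcium response at least 3 library SD above typical, normal starting fluorescence, not activating the receptor alone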;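 also: compound read alongside a low EC10 to EC30 dose of BAM8-22 agonist; peak minus trough fluorescence over baseline measured at the second addition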
Target sequence (Q96LB2 whole entry, looked up): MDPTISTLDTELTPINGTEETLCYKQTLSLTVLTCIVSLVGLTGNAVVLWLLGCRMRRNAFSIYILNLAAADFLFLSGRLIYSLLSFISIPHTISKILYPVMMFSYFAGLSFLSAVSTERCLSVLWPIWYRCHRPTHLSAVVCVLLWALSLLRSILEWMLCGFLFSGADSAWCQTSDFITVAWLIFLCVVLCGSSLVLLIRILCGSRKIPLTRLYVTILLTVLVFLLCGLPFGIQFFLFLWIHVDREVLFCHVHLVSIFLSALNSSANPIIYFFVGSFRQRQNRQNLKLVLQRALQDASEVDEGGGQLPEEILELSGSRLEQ
RGS4 act – RGS4 potentiation or activation; HEK293 M3R/inducible RGS4, carbachol calcium flux Fluo4; stronger effect = lower value; B-score at 10 µM; 310,000 tested, 0.92% active; AID 463111;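 active = B-score of the integrated calcium signal more than 4 SD below the library mean, with starting fluorescence not abnormally high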;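 also: negative B-score means reduced calcium response which marks RGS4 activation or potentiation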
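Test system: HEK293 cells with stable M3R and inducible RGS4; also added: carbachol at ECmax as muscarinic agonist stimulus; schedule: dye loading 30 min 37 °C, buffer rest 30 min RT; technique: kinetic calcium fluorescence imaging with Fluo4-AM dye, 2 µM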
Hep lipid drop – modulators of hepatic lipid droplet formation | AML12 mouse hepatocytes, oleate lipid droplets, BODIPY imaging | inhibition, % at 6.5 µM | 240,000 tested, 0.4% active;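 active = lipid droplet intensity inhibited by at least 50%, with more than 500 cells counted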
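Assay system: AML12 mouse liver cells | Compound: 6.5 µM single-point dosing | Schedule: Overnight exposure | Technique: Fluorescence imaging, 20x objective, two fields per well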
MrgX1 ag – activates human MrgX1 receptor signaling; 310,000 tested, 0.44% active; B-score at 10 µM; MrgX1-HEK293 cells, Fluo-4 calcium fluorescence, agonist mode; stronger effect = higher value;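 active = calcium response B-score plate-corrected fluorescence ratio at least 3 library SD, with starting fluorescence B-score inside 5 SD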
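Test system: HEK293 cells stably expressing human MrgX1 receptor; Input: fifteen thousand cells per well; Dosing: compound delivered in addition one of three; Schedule: overnight seeding, then 1 h dark dye loading; Technique: Fluo-4 NW calcium fluorescence; Measure: B-scored fluorescence response ratio; Controls: positive and negative controls per plate.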
MrgX1 antagonist – blocks BAM8-22 activation of human MrgX1 receptor | MRGX1-HEK293 calcium flux, Fluo-4, BAM8-22 antagonism; stronger effect = lower value | 310,000 tested, 1.3% active | B-score at 10 µM | Q96LB2;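 active = calcium-response B-score plate-corrected more than 3 library SD below zero, starting fluorescence within 5 deviations, no agonist response on first addition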;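 also: peak minus trough fluorescence over baseline after final BAM8-22 challenge near maximal dose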
MrgX1 allo conf – human MrgX1 positive allosteric modulation, re-confirmation. 1,200 tested, 13% active. activation (ratio percentage), % at 10 µM. MrgX1-HEK293, Fluo-4 calcium fluorescence, FDSS. shares compounds with MrgX1 PAM;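 active = ratio at least 3 SD above the weak peptide control, stable starting fluorescence, no direct agonism earlier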;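 also: compound followed by low BAM8-22 agonist challenge near EC20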
HEK293 Ca flux – activity in parental HEK293 cells lacking MrgX1. AID 624111. fluorescence ratio F(max-min)/F0 at 10 µM. shares compounds with MrgX1 antagonist. 4,000 tested, 2% active. Fluo-4 calcium fluorescence, FDSS;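 active = duplicate-averaged calcium fluorescence ratio at least three times the standard deviation of buffer wells, a nonspecific response in parental cells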
HEK293 Ca counter – counter-screen for MrgX1 allosteric activators: effect in parental HEK293 cells | shares compounds with MrgX1 antagonist | parental HEK293 calcium flux, Fluo-4 fluorescence ratio; stronger effect = higher value | fluorescence ratio F(max-min)/F0 at 10 µM | 4,000 tested, 0.4% active;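 active = calcium fluorescence ratio, averaged over duplicates, at least 3 SD of the buffer-well ratio, meaning a nonspecific response in receptor-free cells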;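 also: untransfected parental HEK293 lacking MrgX1 used as counterscreen for MrgX1 allosteric activators; fluorescence change taken during the second addition on a kinetic imager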
HEK293 Ca cntr2 – activity in parental HEK293 cells lacking MrgX1 receptor; shares compounds with MrgX1 antagonist; Fluo-4 calcium fluorescence (FDSS); stronger effect = higher value; fluorescence ratio F(max-min)/F0 at 10 µM; 4,000 tested, 8.7% active;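 active = calcium fluorescence ratio at least three times the spread of buffer wells, meaning a non-specific response in parental cells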
Starred values were filed as active, the others as inactive; i = inactive; / = no result given. Compounds with a hit are over-represented: about 3.8% of the library has one in this group of screens.

SMILES	RGS4 inh	MrgX1 PAM	RGS4 act	Hep lipid drop	MrgX1 ag	MrgX1 antagonist	MrgX1 allo conf	HEK293 Ca flux	HEK293 Ca counter	HEK293 Ca cntr2
CN1c2ccccc2Oc2nnc(N3CCN(Cc4ccccc4)CC3)cc21	i	12*	i	1	i	i	i	i	i	i
Cc1ccc(NC(=O)COC(=O)C2C3CC4OC(=O)C2C4C3)cc1 (stereo not drawn)	i	26*	i	16	i	i	i	i	i	i
O=C(NCCNC(=O)c1cc(Cl)ccc1Cl)c1ccccn1	i	9.3*	i	-3	i	i	i	i	i	77*
CC(C)N(C(C)C)S(=O)(=O)c1ccc(Cl)nc1	i	7.7*	i	-9	i	i	i	i	i	i
Cc1ccc2sc(-c3ccc(NC(=O)/C=C\C(=O)O)cc3)nc2c1	i	/	i	-16	/	/	/	/	/	/
CC(/C=C1\SC(=S)N(NC(=O)c2ccccc2C)C1=O)=C\c1ccccc1	i	i	i	-6	i	i	/	/	/	/
Cc1occc1C(=O)NNC1=CC(=O)CC(C)(C)C1	i	i	i	8	i	i	/	/	/	/
CCc1cc(C(=O)NCC2CCCO2)sc1C (stereo not drawn)	i	i	i	-20	i	i	/	/	/	/
CCC(C)NC(=O)c1ccc(N2CC3CC(C2)c2cccc(=O)n2C3)c(NC(=O)c2ccc(Br)o2)c1 (stereo not drawn)	i	i	i	-14	i	i	/	/	/	/
CCCn1c(SCC(=O)Nc2cccc(C)n2)nnc1C(C)C	i	8.2*	i	-1	i	i	i	i	i	i
CN(C)C(=O)COc1ncnc2scc(-c3ccc(F)cc3)c12	i	8.2*	i	-9	i	i	35%*	i	i	i
Cc1ccc(S(=O)(=O)/N=C(/Sc2ccccc2C(=O)O)c2ccccc2)cc1	i	i	i	5	i	i	/	/	/	/
Cc1ccc(N2CC(C(=O)Nc3ccc(C)c(S(=O)(=O)N(C)C)c3)CC2=O)cc1 (stereo not drawn)	i	10*	i	-2	i	i	i	i	i	i
COc1ccc(N/C(C)=C/C(=S)Nc2ccccc2)cc1	i	27*	i	0	i	i	i	i	i	i
COc1ccccc1-n1c(-c2ccc(Cl)cc2)c[nH]c1=S	i	7.5*	i	-8	i	i	i	i	i	i
COc1ccc(-c2[nH]ncc2-c2cnn(-c3ccccc3)c2)c(O)c1	i	9.4*	i	/	i	i	i	i	i	i
NC1=NC[C@H](Cc2ccc(O)cc2)N1CCCCC1CCCCC1	i	9.3*	i	45	i	i	i	i	i	i
COc1ccc(S(=O)(=O)N2CCOC2CNC(=O)C(=O)NCCN2CCOCC2)cc1C (stereo not drawn)	i	i	i	-14	i	i	/	/	/	/
CCc1ccc(Oc2cc(Cl)nc(N)n2)cc1	i	12*	i	-5	i	i	i	i	i	i
Nn1c(SCC(=O)Nc2cccc(S(N)(=O)=O)c2)nnc1C1CC1	i	7.8*	i	13	i	i	i	i	i	i
O=c1c2ccccc2nc2ccc(NCc3ccco3)nn12	i	i	i	/	i	i	/	/	/	/
N#Cc1c(-c2ccccc2)cc(-c2ccccc2)nc1SCC(=O)NCC(=O)O	i	19*	i	-1	i	i	i	i	i	i
COc1ccc(/C=C/C(O)=C2/C(=O)N(C)C3(C)CC2c2ccccc2O3)cc1 (stereo not drawn)	i	i	i	/	i	i	/	/	/	/
Cc1ccc(C)c(S(=O)(=O)/N=C2\C=C(NS(=O)(=O)c3ccccc3)C(=O)c3ccccc32)c1	i	i	i	1	i	i	/	/	/	/
COc1ccc(-c2oc3ccccc3c2C(=O)Oc2ccccc2)cc1	i	8.7*	i	/	i	i	i	i	i	68*
SMILES	RGS4 inh	MrgX1 PAM	RGS4 act	Hep lipid drop	MrgX1 ag	MrgX1 antagonist	MrgX1 allo conf	HEK293 Ca flux	HEK293 Ca counter	HEK293 Ca cntr2
COCc1cc(C)nc(SCc2ccc(F)cc2)c1C#N	i	i	i	-2	i	i	/	/	/	/
COc1cccc(CC(=O)Nc2ccccc2N2CCCC2)c1	i	9.4*	i	-14	i	i	i	i	i	i
CCOc1cc(/C=C(\C#N)C(=O)NCc2cccnc2)ccc1O	i	i	i	9	i	i	/	/	/	/
Oc1ccc(C=Nc2ccc(N3CCOCC3)cc2)c(O)c1	i	i	i	0	i	i	/	/	/	/
CC1CCCC(NS(=O)(=O)c2cc3c(cc2Cl)NC(=O)CO3)C1C (stereo not drawn)	i	21*	i	-1	i	i	i	i	i	i
CCc1ccccc1NNC(=O)c1cc(C)on1	i	i	i	-2	i	i	/	/	/	/
CC(NC(=O)c1ccc(N)cc1)c1ccccc1 (stereo not drawn)	i	7.4*	i	-8	i	i	i	i	i	i
O=C(NCc1ccco1)Nc1ccc([N+](=O)[O-])cc1	i	i	i	-5	i	i	/	/	/	/
Cc1nn(-c2ccccc2)nc1C(=O)Nc1nnc(C(F)(F)F)s1	i	6.5*	i	2	i	i	i	i	i	68*
CS(=O)(=O)n1nc(OC(=O)c2cccc3ccccc23)cc1N	i	6.5*	i	/	i	i	14%*	i	i	i
Cc1cccc(N2CCN(C(=O)c3ccc4c(c3)NC(=O)C(CSCc3cccc(F)c3)N4)CC2C)c1 (stereo not drawn)	i	i	i	-6	i	i	/	/	/	/
COc1ccc(-c2n[nH]c(C)c2-c2ccc(Cl)cc2)c(O)c1	i	i	i	/	i	i	/	/	/	/
